# Laboratory results reported in paper PMC9302689 (British Journal of Clinical Pharmacology, 2022).
# Key:
# healthy male subjects [1] = test: NeuroCart pupillometry; format: in vivo, human; conditions: 12-hour post-dose period
# In short: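 In healthy men given a single dose or placebo, both eyes were photographed simultaneously with the head in a support. This was done twice pre-dose and at 0.5–10 h post-dose. Change from baseline over 12 h was analysed by MMRM against pooled placebo, with baseline as covariate.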
# healthy male subjects [2] = test: NeuroCart body sway; format: in vivo, human; conditions: 12-hour post-dose period
# In short: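 Single-dose, placebo-controlled study in fasted healthy men, tested twice pre-dose and at 0.5–10 h post-dose. Anteroposterior sway was recorded with eyes closed using a Wright-type ataxiameter. Movements over 2 min were integrated and expressed in mm. Values were ln-transformed, and change from baseline over 12 h was analysed by MMRM against pooled placebo, baseline as covariate, then back-transformed.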
# healthy male subjects [3] = test: NeuroCart adaptive tracking; format: in vivo, human; conditions: 12-hour post-dose period
# In short: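 Fasted healthy men received a single dose or placebo capsule. Testing was done in a quiet, dim room, one subject at a time, after training at screening. Runs were twice pre-dose and at 0.5–10 h post-dose. The read-out was mean circle speed as % of maximum over 3.5 min. Change from baseline over 12 h was analysed by MMRM against pooled placebo, with baseline as covariate.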
# healthy male subjects [4] = test: VAS Bond and Lader; format: in vivo, human; conditions: 12-hour post-dose period
# In short: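 Subjects marked 16 horizontal 100 mm visual analogue scales twice pre-dose and at 0.5–10 h after a single dose or placebo. Three factors were derived: alertness from 9 scores, mood from 5 and calmness from 2. Change from baseline over 12 h was analysed by MMRM against pooled placebo, with baseline as covariate.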
# healthy male subjects [5] = test: VAS Bowdle; format: in vivo, human; conditions: 12-hour post-dose period
# In short: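 Psychedelic effects were rated on 13 lines scored from 0 (not at all) to 100 mm (extremely), twice pre-dose and at 0.5–10 h post-dose. Change from baseline over 12 h was analysed by MMRM with baseline as covariate. The 3 mg dose group, not placebo, served as the reference.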
# μ receptor = μ receptor (Homo sapiens, UniProt P35372); test: In vitro binding affinity, μ receptor
# Chain of μ receptor (P35372 whole entry): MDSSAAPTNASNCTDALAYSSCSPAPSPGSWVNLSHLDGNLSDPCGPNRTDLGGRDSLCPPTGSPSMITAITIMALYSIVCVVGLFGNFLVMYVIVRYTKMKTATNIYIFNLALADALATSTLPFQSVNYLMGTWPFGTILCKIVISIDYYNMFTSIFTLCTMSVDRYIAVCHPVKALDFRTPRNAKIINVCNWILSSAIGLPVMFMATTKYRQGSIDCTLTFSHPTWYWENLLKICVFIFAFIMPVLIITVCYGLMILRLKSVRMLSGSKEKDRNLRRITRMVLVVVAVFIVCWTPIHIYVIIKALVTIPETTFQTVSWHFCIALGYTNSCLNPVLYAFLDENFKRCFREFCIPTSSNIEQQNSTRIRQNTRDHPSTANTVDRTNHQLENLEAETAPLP
# NMDA receptor = test: In vitro binding affinity, NMDA receptor; conditions: read-out: Ki, NMDA receptor; preclinical in vitro panel
# [6] = tested on: dopamine release induced by infusion of NMDA in the striatum; test: NMDA-induced dopamine release in the striatum; format: in vivo; conditions: rats, oral dose of 10 mg/kg
# hERG channel = hERG channel (Homo sapiens, UniProt Q12809); test: In vitro hERG channel testing; format: biochemical
# Chain of hERG channel (Q12809 whole entry): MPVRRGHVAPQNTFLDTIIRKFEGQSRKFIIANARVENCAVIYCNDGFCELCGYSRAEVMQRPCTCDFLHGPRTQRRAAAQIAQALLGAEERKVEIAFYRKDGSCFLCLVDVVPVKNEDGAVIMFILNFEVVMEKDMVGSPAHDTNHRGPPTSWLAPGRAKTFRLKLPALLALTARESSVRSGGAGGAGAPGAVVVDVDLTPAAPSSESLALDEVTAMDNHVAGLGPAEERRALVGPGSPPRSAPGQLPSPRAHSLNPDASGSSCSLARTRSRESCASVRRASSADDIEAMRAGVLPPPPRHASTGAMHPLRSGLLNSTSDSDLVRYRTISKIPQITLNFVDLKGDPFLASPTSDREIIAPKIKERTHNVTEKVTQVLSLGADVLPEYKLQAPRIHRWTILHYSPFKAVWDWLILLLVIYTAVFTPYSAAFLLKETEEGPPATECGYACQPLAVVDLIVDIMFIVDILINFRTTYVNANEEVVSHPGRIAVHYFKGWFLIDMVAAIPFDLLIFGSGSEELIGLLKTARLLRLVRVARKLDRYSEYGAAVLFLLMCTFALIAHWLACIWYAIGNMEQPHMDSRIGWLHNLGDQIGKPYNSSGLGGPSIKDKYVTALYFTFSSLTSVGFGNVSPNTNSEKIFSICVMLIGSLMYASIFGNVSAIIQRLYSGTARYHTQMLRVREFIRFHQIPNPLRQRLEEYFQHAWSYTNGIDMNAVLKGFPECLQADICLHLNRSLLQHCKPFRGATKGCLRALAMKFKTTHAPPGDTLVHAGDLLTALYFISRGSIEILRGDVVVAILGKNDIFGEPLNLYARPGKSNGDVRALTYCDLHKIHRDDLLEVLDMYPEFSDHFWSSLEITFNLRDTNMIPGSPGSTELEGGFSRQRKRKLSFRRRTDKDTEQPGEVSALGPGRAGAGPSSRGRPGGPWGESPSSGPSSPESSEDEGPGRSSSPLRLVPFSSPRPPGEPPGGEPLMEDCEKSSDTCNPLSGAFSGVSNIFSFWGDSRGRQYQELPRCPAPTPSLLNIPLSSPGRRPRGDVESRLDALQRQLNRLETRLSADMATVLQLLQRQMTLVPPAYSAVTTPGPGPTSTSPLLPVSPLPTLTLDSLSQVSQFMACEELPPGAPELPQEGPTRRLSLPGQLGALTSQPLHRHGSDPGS
compound,measurement,setting,value
"CN1CCC23CCCCC2C1Cc1ccc(C(N)=O)cc13 (stereo not drawn) [ALKS 7119, (9α, 13α)‐17‐methylmorphinan‐3‐carboxamide]","Left pupil/iris ratio, LSM CFB",healthy male subjects [1]; 3 mg single oral dose,0.01
same,"Right pupil/iris ratio, LSM CFB",healthy male subjects [1]; 3 mg single oral dose,0.02
same,"Left pupil/iris ratio, LSM CFB",healthy male subjects [1]; 10 mg single oral dose,0.04
same,"Right pupil/iris ratio, LSM CFB",healthy male subjects [1]; 10 mg single oral dose,0.03
same,"Left pupil/iris ratio, LSM CFB",healthy male subjects [1]; 25 mg single oral dose,0.04
same,"Right pupil/iris ratio, LSM CFB",healthy male subjects [1]; 25 mg single oral dose,0.03
same,"Left pupil/iris ratio, LSM CFB",healthy male subjects [1]; 50 mg single oral dose,0.05
same,"Right pupil/iris ratio, LSM CFB",healthy male subjects [1]; 50 mg single oral dose,0.07
same,"Left pupil/iris ratio, LSM CFB",healthy male subjects [1]; 75 mg single oral dose,0.04
same,"Right pupil/iris ratio, LSM CFB",healthy male subjects [1]; 75 mg single oral dose,0.03
same,"Left pupil/iris ratio, LSM CFB",healthy male subjects [1]; 100 mg single oral dose,0.04
same,"Right pupil/iris ratio, LSM CFB",healthy male subjects [1]; 100 mg single oral dose,0.05
same,"Left pupil/iris ratio, LSM CFB",healthy male subjects [1]; 125 mg single oral dose,0.04
same,"Right pupil/iris ratio, LSM CFB",healthy male subjects [1]; 125 mg single oral dose,0.05
same,"Left pupil/iris ratio, LSM CFB",healthy male subjects [1]; 150 mg single oral dose,0.03
same,"Right pupil/iris ratio, LSM CFB",healthy male subjects [1]; 150 mg single oral dose,0.05
same,"Left pupil/iris ratio, LSM CFB",healthy male subjects [1]; 175 mg single oral dose,0.05
same,"Right pupil/iris ratio, LSM CFB",healthy male subjects [1]; 175 mg single oral dose,0.06
same,"Left pupil/iris ratio, LSM CFB",healthy male subjects [1]; 200 mg single oral dose,0.08
same,"Right pupil/iris ratio, LSM CFB",healthy male subjects [1]; 200 mg single oral dose,0.06
same,"Body sway, LSM CFB",healthy male subjects [2]; 3 mg single oral dose,−0.14 LOG mm
same,"Body sway, LSM CFB",healthy male subjects [2]; 10 mg single oral dose,0.16 LOG mm
same,"Body sway, LSM CFB",healthy male subjects [2]; 25 mg single oral dose,−0.03 LOG mm
same,"Body sway, LSM CFB",healthy male subjects [2]; 50 mg single oral dose,0.12 LOG mm
same,"Body sway, LSM CFB",healthy male subjects [2]; 75 mg single oral dose,−0.06 LOG mm
same,"Body sway, LSM CFB",healthy male subjects [2]; 100 mg single oral dose,0.08 LOG mm
same,"Adaptive tracking, LSM CFB",healthy male subjects [3]; 3 mg single oral dose,0.15%
same,"Adaptive tracking, LSM CFB",healthy male subjects [3]; 10 mg single oral dose,2.4%
same,"Adaptive tracking, LSM CFB",healthy male subjects [3]; 25 mg single oral dose,0.24%
same,"Adaptive tracking, LSM CFB",healthy male subjects [3]; 50 mg single oral dose,2.04%
same,"Adaptive tracking, LSM CFB",healthy male subjects [3]; 75 mg single oral dose,0.25%
same,"Adaptive tracking, LSM CFB",healthy male subjects [3]; 100 mg single oral dose,1.05%
same,"Adaptive tracking, LSM CFB",healthy male subjects [3]; 125 mg single oral dose,0.8%
same,"Adaptive tracking, LSM CFB",healthy male subjects [3]; 150 mg single oral dose,0.65%
same,"Adaptive tracking, LSM CFB",healthy male subjects [3]; 175 mg single oral dose,0.9%
same,"Adaptive tracking, LSM CFB",healthy male subjects [3]; 200 mg single oral dose,0.72%
same,"VAS Bond and Lader “calmness”, LSM CFB",healthy male subjects [4]; 3 mg single oral dose,6.65 mm
same,"VAS Bond and Lader “mood”, LSM CFB",healthy male subjects [4]; 3 mg single oral dose,6.17 mm
same,"VAS Bond and Lader “subjective alertness”, LSM CFB",healthy male subjects [4]; 3 mg single oral dose,1.64 mm
same,"VAS Bond and Lader “calmness”, LSM CFB",healthy male subjects [4]; 10 mg single oral dose,−0.31 mm
same,"VAS Bond and Lader “mood”, LSM CFB",healthy male subjects [4]; 10 mg single oral dose,−0.04 mm
same,"VAS Bond and Lader “subjective alertness”, LSM CFB",healthy male subjects [4]; 10 mg single oral dose,0.03 mm
same,"VAS Bond and Lader “calmness”, LSM CFB",healthy male subjects [4]; 25 mg single oral dose,−0.57 mm
same,"VAS Bond and Lader “mood”, LSM CFB",healthy male subjects [4]; 25 mg single oral dose,−0.14 mm
same,"VAS Bond and Lader “subjective alertness”, LSM CFB",healthy male subjects [4]; 25 mg single oral dose,0.26 mm
same,"VAS Bond and Lader “calmness”, LSM CFB",healthy male subjects [4]; 50 mg single oral dose,3.6 mm
same,"VAS Bond and Lader “mood”, LSM CFB",healthy male subjects [4]; 50 mg single oral dose,4.47 mm
same,"VAS Bond and Lader “subjective alertness”, LSM CFB",healthy male subjects [4]; 50 mg single oral dose,0.96 mm
same,"VAS Bond and Lader “calmness”, LSM CFB",healthy male subjects [4]; 75 mg single oral dose,0.26 mm
same,"VAS Bond and Lader “mood”, LSM CFB",healthy male subjects [4]; 75 mg single oral dose,−0.82 mm
same,"VAS Bond and Lader “subjective alertness”, LSM CFB",healthy male subjects [4]; 75 mg single oral dose,−1.02 mm
same,"VAS Bond and Lader “calmness”, LSM CFB",healthy male subjects [4]; 100 mg single oral dose,0.58 mm
same,"VAS Bond and Lader “mood”, LSM CFB",healthy male subjects [4]; 100 mg single oral dose,0.56 mm
same,"VAS Bond and Lader “subjective alertness”, LSM CFB",healthy male subjects [4]; 100 mg single oral dose,0.57 mm
same,"VAS Bond and Lader “calmness”, LSM CFB",healthy male subjects [4]; 125 mg single oral dose,0.46 mm
same,"VAS Bond and Lader “mood”, LSM CFB",healthy male subjects [4]; 125 mg single oral dose,1.63 mm
same,"VAS Bond and Lader “subjective alertness”, LSM CFB",healthy male subjects [4]; 125 mg single oral dose,−0.56 mm
same,"VAS Bond and Lader “calmness”, LSM CFB",healthy male subjects [4]; 150 mg single oral dose,2.59 mm
same,"VAS Bond and Lader “mood”, LSM CFB",healthy male subjects [4]; 150 mg single oral dose,3.35 mm
same,"VAS Bond and Lader “subjective alertness”, LSM CFB",healthy male subjects [4]; 150 mg single oral dose,1.94 mm
same,"VAS Bond and Lader “calmness”, LSM CFB",healthy male subjects [4]; 175 mg single oral dose,0.08 mm
same,"VAS Bond and Lader “mood”, LSM CFB",healthy male subjects [4]; 175 mg single oral dose,0.11 mm
same,"VAS Bond and Lader “subjective alertness”, LSM CFB",healthy male subjects [4]; 175 mg single oral dose,−1.17 mm
same,"VAS Bond and Lader “calmness”, LSM CFB",healthy male subjects [4]; 200 mg single oral dose,0.68 mm
same,"VAS Bond and Lader “mood”, LSM CFB",healthy male subjects [4]; 200 mg single oral dose,0.51 mm
same,"VAS Bond and Lader “subjective alertness”, LSM CFB",healthy male subjects [4]; 200 mg single oral dose,0.09 mm
same,"VAS Bowdle “external perception”, LSM CFB",healthy male subjects [5]; 3 mg single oral dose,0.00
same,"VAS Bowdle “feeling high”, LSM CFB",healthy male subjects [5]; 3 mg single oral dose,0.00
same,"VAS Bowdle “internal perception”, LSM CFB",healthy male subjects [5]; 3 mg single oral dose,0.00
same,"VAS Bowdle “external perception”, LSM CFB",healthy male subjects [5]; 10 mg single oral dose,0.00
same,"VAS Bowdle “feeling high”, LSM CFB",healthy male subjects [5]; 10 mg single oral dose,0.00
same,"VAS Bowdle “internal perception”, LSM CFB",healthy male subjects [5]; 10 mg single oral dose,0.00
same,"VAS Bowdle “external perception”, LSM CFB",healthy male subjects [5]; 25 mg single oral dose,0.00
same,"VAS Bowdle “feeling high”, LSM CFB",healthy male subjects [5]; 25 mg single oral dose,0.00
same,"VAS Bowdle “internal perception”, LSM CFB",healthy male subjects [5]; 25 mg single oral dose,0.00
same,"VAS Bowdle “external perception”, LSM CFB",healthy male subjects [5]; 50 mg single oral dose,0.00
same,"VAS Bowdle “feeling high”, LSM CFB",healthy male subjects [5]; 50 mg single oral dose,0.00
same,"VAS Bowdle “internal perception”, LSM CFB",healthy male subjects [5]; 50 mg single oral dose,0.00
same,"VAS Bowdle “external perception”, LSM CFB",healthy male subjects [5]; 75 mg single oral dose,0.00
same,"VAS Bowdle “feeling high”, LSM CFB",healthy male subjects [5]; 75 mg single oral dose,0.00
same,"VAS Bowdle “internal perception”, LSM CFB",healthy male subjects [5]; 75 mg single oral dose,0.00
same,"VAS Bowdle “external perception”, LSM CFB",healthy male subjects [5]; 100 mg single oral dose,0.00
same,"VAS Bowdle “feeling high”, LSM CFB",healthy male subjects [5]; 100 mg single oral dose,0.00
same,"VAS Bowdle “internal perception”, LSM CFB",healthy male subjects [5]; 100 mg single oral dose,0.00
same,"VAS Bowdle “external perception”, LSM CFB",healthy male subjects [5]; 125 mg single oral dose,0.00
same,"VAS Bowdle “feeling high”, LSM CFB",healthy male subjects [5]; 125 mg single oral dose,0.00
same,"VAS Bowdle “internal perception”, LSM CFB",healthy male subjects [5]; 125 mg single oral dose,0.00
same,"VAS Bowdle “external perception”, LSM CFB",healthy male subjects [5]; 150 mg single oral dose,0.00
same,"VAS Bowdle “feeling high”, LSM CFB",healthy male subjects [5]; 150 mg single oral dose,0.00
same,"VAS Bowdle “internal perception”, LSM CFB",healthy male subjects [5]; 150 mg single oral dose,0.00
same,"VAS Bowdle “external perception”, LSM CFB",healthy male subjects [5]; 175 mg single oral dose,0.00
same,"VAS Bowdle “feeling high”, LSM CFB",healthy male subjects [5]; 175 mg single oral dose,0.00
same,"VAS Bowdle “internal perception”, LSM CFB",healthy male subjects [5]; 175 mg single oral dose,0.00
same,"VAS Bowdle “external perception”, LSM CFB",healthy male subjects [5]; 200 mg single oral dose,0.00
same,"VAS Bowdle “feeling high”, LSM CFB",healthy male subjects [5]; 200 mg single oral dose,0.00
same,"VAS Bowdle “internal perception”, LSM CFB",healthy male subjects [5]; 200 mg single oral dose,0.00
same,Affinity for μ receptor lower than for SERT,μ receptor,17 fold
same,Ki,"μ receptor; read-out: Ki, μ receptor, preclinical in vitro panel",0.6 µM
same,Ki,NMDA receptor,7.44 µM
same,Effect on dopamine release induced by NMDA infusion in the striatum,[6],completely blocked dopamine release
same,hERG IC50,hERG channel,54.3488 mg/L
same,IC50,hERG channel; read-out: hERG IC50,191 µM
